In one assay the test system is Caco-2. Briefly: Antiproliferative activity against human Caco-2 cells. Type of assay: functional, cell-based. The essentials: (§1)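 Growth densities of Caco-2 (colorectal), LoVo (colon) and PC3MM2 (prostate) adenocarcinoma cultures monitored after compound exposure to measure proliferation.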
A further assay has as its system LoVo. Briefly: Antiproliferative activity against human LoVo cells. Type of assay: functional, cell-based. In outline:
as §1

Assay [1] addresses Phosphatidylinositol 4,5-bisphosphate 3-kinase catalytic subunit gamma isoform (Homo sapiens, UniProt P48736). Briefly: Inhibition of GST-GRP1-fused PI3Kgamma by microtiter plate based fluorescence polarization assay. The essentials:
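Fluorescence polarization assay monitoring PIP3 production by PI3K p110α or p110γ. IC50 values are the means of two experiments, SD ±10%.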
In general terms: In fluorescence polarisation assays a small probe gives low polarisation when free and higher when bound to something large.

In a further assay the test system is PC-3. Kind of assay: Antiproliferative activity against human PC3 cells. The format is functional, cell-based. In outline: as §1
In assay [2] the target is Phosphatidylinositol 4,5-bisphosphate 3-kinase catalytic subunit alpha isoform (Homo sapiens, UniProt P42336). Kind of assay: Inhibition of GST-GRP1-fused PI3Kalpha by microtiter plate based fluorescence polarization assay.
Assay [3] has as its target Serine/threonine-protein kinase mTOR (Homo sapiens, UniProt P42345). Briefly: Inhibition of human TOR in HEK293 cells by DELFIA. Type of assay: cell-based. In outline:
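DELFIA-format assay detecting phosphorylated His6-S6K substrate. IC50 values are the means of two experiments, SD ±10%.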

Another assay concerns MDA-MB-361. Briefly: Inhibition of PI3K in human MDA-MB-361 cells assessed as reduction of phosphorylated Akt (T308) level at 3 to 30 uM after 4 hrs by immunoblotting. Type of assay: cell-based. The essentials:
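MDA-361 breast adenocarcinoma cells were treated in growth media for 4 h with the indicated doses, with a DMSO control. Lysates were immunoblotted for phospho-Akt T308, and for cleaved PARP as an apoptosis marker.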
On the technique in general: In western blotting, separated proteins are transferred to a membrane and probed.

Assay [4] can be described thus: Selectivity ratio of IC50 for PI3Kgamma to IC50 for PI3Kalpha.
Assay [5] in a line: Selectivity ratio of IC50 for human TOR to IC50 for PI3Kalpha.

Activity calls are given as the source filed them. The calls are words filed in the database; no cut-off is given here.

Consider 25 compounds from ChEMBL document CHEMBL1153204, “Novel purine and pyrazolo[3,4-d]pyrimidine inhibitors of PI3 kinase-alpha: Hit to lead studies” (Bioorg Med Chem Lett, 2010).

Sequence of Phosphatidylinositol 4,5-bisphosphate 3-kinase catalytic subunit gamma isoform (P48736 whole entry, the tested form may be a part, canonical isoform): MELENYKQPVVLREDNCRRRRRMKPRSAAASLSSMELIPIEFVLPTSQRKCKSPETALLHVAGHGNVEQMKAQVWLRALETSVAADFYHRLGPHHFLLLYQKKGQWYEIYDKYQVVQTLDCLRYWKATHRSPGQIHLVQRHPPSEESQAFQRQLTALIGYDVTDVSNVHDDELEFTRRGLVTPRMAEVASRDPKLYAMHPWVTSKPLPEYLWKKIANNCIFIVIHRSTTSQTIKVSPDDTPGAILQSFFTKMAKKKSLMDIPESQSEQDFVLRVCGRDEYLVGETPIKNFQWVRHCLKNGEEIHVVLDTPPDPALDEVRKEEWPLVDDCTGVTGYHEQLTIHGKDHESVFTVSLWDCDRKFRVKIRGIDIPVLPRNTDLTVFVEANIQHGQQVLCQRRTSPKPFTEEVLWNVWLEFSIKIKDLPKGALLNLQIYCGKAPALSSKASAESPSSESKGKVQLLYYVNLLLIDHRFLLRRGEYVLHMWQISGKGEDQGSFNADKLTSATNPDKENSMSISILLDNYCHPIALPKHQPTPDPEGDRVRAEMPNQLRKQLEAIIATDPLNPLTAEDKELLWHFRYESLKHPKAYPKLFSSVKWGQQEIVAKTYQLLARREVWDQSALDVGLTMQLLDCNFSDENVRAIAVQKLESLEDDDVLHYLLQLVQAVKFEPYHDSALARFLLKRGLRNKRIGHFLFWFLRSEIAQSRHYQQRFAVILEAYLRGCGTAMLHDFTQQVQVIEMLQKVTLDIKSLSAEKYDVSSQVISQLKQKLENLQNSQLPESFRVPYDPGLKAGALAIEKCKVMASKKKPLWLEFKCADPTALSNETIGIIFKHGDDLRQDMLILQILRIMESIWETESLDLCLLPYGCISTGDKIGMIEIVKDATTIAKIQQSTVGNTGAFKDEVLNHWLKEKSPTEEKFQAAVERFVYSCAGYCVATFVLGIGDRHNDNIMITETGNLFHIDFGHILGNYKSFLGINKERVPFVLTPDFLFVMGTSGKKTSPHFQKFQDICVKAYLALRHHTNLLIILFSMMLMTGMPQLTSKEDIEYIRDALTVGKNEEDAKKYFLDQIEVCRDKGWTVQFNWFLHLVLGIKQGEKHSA
Sequence of Phosphatidylinositol 4,5-bisphosphate 3-kinase catalytic subunit alpha isoform (P42336 whole entry, the tested form may be a part, canonical isoform): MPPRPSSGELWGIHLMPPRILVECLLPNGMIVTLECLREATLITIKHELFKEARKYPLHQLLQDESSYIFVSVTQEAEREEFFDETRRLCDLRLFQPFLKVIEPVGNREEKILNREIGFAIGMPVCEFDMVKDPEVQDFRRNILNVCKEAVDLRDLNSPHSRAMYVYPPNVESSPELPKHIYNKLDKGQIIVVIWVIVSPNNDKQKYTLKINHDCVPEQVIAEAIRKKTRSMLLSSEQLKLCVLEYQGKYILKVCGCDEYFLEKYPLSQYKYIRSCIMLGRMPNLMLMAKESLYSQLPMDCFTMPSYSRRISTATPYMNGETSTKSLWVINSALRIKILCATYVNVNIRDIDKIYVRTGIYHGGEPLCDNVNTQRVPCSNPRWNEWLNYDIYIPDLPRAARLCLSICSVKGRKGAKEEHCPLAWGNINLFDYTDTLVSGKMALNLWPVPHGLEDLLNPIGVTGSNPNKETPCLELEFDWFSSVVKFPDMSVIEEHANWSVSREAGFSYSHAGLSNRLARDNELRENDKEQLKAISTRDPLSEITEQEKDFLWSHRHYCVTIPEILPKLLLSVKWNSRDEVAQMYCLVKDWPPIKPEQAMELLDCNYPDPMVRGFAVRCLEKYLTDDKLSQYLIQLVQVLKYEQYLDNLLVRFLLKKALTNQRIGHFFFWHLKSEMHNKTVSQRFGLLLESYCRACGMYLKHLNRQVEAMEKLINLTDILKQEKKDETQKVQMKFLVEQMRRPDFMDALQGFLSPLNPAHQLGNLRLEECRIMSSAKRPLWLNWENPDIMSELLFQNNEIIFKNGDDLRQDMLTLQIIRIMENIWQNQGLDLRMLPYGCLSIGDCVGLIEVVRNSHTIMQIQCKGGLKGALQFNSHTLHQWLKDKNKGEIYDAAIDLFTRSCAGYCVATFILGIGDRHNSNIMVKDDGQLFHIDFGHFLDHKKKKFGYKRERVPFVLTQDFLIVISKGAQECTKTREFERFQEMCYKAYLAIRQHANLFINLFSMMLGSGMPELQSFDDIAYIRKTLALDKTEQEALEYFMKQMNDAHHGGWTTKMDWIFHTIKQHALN

As a reminder, the IC50 is the concentration at which inhibition is half-maximal. Take `Oc1cccc(-c2nc(N3CCOCC3)c3ncn(CC4CCN(Cc5ccccc5)CC4)c3n2)c1`: the concentration for half-maximal inhibition (IC50) with Caco-2 is 6490 nM; in the assay with LoVo it was 3510 nM; in assay [1], 2380 nM; in the assay on PC-3 it was 7350 nM; in [2] it was 199 nM.
As for `Oc1cccc(-c2nc(N3CCOCC3)c3ncn(C4CCNCC4)c3n2)c1`, the concentration for half-maximal inhibition (IC50) with Caco-2 came out at 4040 nM; with LoVo, 2020 nM; in [1], 131 nM; with PC-3, 1520 nM; in assay [2], 65 nM; in assay [3], 870 nM.
Consider `OCc1cccc(-c2nc(N3CCOCC3)c3cnn(C4CCN(Cc5ccccc5)CC4)c3n2)c1`, for which the IC50 is 1340 nM with Caco-2; 511 nM in the assay on LoVo; 975 nM in [1]; 345 nM in the assay with PC-3; 25 nM in assay [2]; 90 nM in assay [3].
`CS(=O)(=O)c1ccc(-c2nc(N3CCOCC3)c3nc[nH]c3n2)cc1`: the figures for the IC50 in assay [1] and in assay [2] were 5830 nM and 1760 nM, respectively.
For the compound `OCc1ccc(-c2nc(N3CCOCC3)c3nc[nH]c3n2)cc1`, the IC50 in [1] is 7970 nM; in [2], 2890 nM.
Regarding `OCc1cccc(-c2nc(N3CCOCC3)c3ncn(C4CCN(Cc5ccccc5)CC4)c3n2)c1`, in the assay with MDA-MB-361, the inhibition entry is “Active”. Also, the half-inhibitory concentration (IC50) in the assay with Caco-2 was 5170 nM; in the assay on LoVo it was 1050 nM; in the assay on PC-3, 1280 nM; in assay [3], 691 nM.
Turning to `CS(=O)(=O)c1cccc(-c2nc(N3CCOCC3)c3nc[nH]c3n2)c1`, the IC50 in assay [1] was found to be 7910 nM; in assay [2] it was 3900 nM.
On to `Oc1cccc(-c2nc(N3CCOCC3)c3ncn(C4CCN(Cc5ccccc5)CC4)c3n2)c1`, for which the half-maximal inhibitory concentration (IC50) is over 10000 nM with Caco-2; 1950 nM with LoVo; 10800 nM in assay [1]; 1110 nM in the assay on PC-3; 80 nM in assay [2].
As to `N#Cc1cccc(-c2nc(N3CCOCC3)c3nc[nH]c3n2)c1`, the IC50 in assay [1] came to 8300 nM; in assay [2], 2910 nM.
As to `CS(=O)(=O)Nc1cccc(-c2nc(N3CCOCC3)c3nc[nH]c3n2)c1`, the values for the 50% inhibitory concentration (IC50) in [1] and in [2] were 7910 nM and 4380 nM, respectively.
For the compound `c1nc2c(N3CCOCC3)nc(-c3ccoc3)nc2[nH]1`, the IC50 is 11000 nM in assay [1] and 3790 nM in assay [2].
With `c1cc2ccc(-c3nc(N4CCOCC4)c4nc[nH]c4n3)cc2[nH]1`, the results for the IC50 in assay [1], in assay [2] and in [3] were 7370 nM, 2330 nM and 150 nM, respectively.
On to `Oc1cccc(-c2nc(N3CCOCC3)c3nc[nH]c3n2)c1`, for which the concentration for half-maximal inhibition (IC50) in assay [2] was determined as 232 nM; in assay [3], 2380 nM.
As for `OCc1cccc(-c2nc(N3CCOCC3)c3ncn(CC4CCN(Cc5ccccc5)CC4)c3n2)c1`, the concentration for half-maximal inhibition (IC50) is 5790 nM with Caco-2; 3080 nM in the assay with LoVo; 1650 nM in assay [1]; 9270 nM in the assay on PC-3; 248 nM in assay [2].
Turning to `c1nc2c(N3CCOCC3)nc(-c3ccc4c(c3)OCCO4)nc2[nH]1`, the IC50 in assay [1] came to 7580 nM; in assay [2], 3480 nM.
Turning to `OCc1cccc(-c2nc(N3CCOCC3)c3ncn(C4CCNCC4)c3n2)c1`, the half-maximal inhibitory concentration (IC50) with Caco-2 is 4500 nM; with LoVo it was 1870 nM; in the assay with PC-3, 2360 nM; in assay [2], 58 nM. Also, the Ratio IC50 was 11 in assay [4] and over 100 in [5].
For the compound `c1csc(-c2nc(N3CCOCC3)c3nc[nH]c3n2)c1`, the half-inhibitory concentration (IC50) with Caco-2 was over 10000 nM; with LoVo, over 10000 nM; in assay [1] it was 6740 nM; in the assay on PC-3, over 10000 nM; in assay [2], 640 nM.
`NC(=O)c1ccc(-c2nc(N3CCOCC3)c3nc[nH]c3n2)cc1`: the figures for the IC50 in assay [1] and in assay [2] were 10000 nM and 6700 nM, respectively.
Turning to `c1nc2c(N3CCOCC3)nc(-c3ccc4c(c3)OCO4)nc2[nH]1`, the values for the 50% inhibitory concentration (IC50) in assay [1] and in assay [2] were 6910 nM and 1210 nM, respectively.
With `Oc1cccc(-c2nc(N3CCOCC3)c3cnn(C4CCNCC4)c3n2)c1`, the concentration for half-maximal inhibition (IC50) with Caco-2 stood at 5580 nM; in the assay with LoVo, 1580 nM; in [1] it was 993 nM; in the assay on PC-3 it was 922 nM.
`Oc1cccc(-c2nc(N3CCOCC3)c3cnn(C4CCN(Cc5ccccc5)CC4)c3n2)c1`: the IC50 in the assay on Caco-2 was found to be 5970 nM; in the assay with LoVo, 1610 nM; in [1], 2370 nM; in the assay with PC-3, 940 nM; in assay [3] it was 83 nM.
As to `Oc1ccc(-c2nc(N3CCOCC3)c3nc[nH]c3n2)cc1`, the figures for the half-maximal inhibitory concentration (IC50) in [1] and in assay [2] were 8560 nM and 2540 nM, respectively.
For `c1nc2c(N3CCOCC3)nc(-c3ccsc3)nc2[nH]1`, in that order: 8000 nM and 2380 nM.
For `Oc1cccc(-c2nc(N3CCCCC3)c3nc[nH]c3n2)c1`, in that order: 10300 nM and 3770 nM.
Turning to `Oc1ccccc1-c1nc(N2CCOCC2)c2nc[nH]c2n1`, the IC50 in the assay on Caco-2 was over 10000 nM; in the assay with LoVo, 7310 nM; in [1] it was 5140 nM; with PC-3 it was over 10000 nM; in [2], 667 nM.
